Results published in ChEMBL document CHEMBL1137445, “Bioassay-guided fractionation of pterocarpans from roots of Harpalyce brasiliana Benth” (Bioorg Med Chem, 2007).
In brackets after ≈: the same amount, converted by molar mass.

How the values were obtained:
Lytechinus variegatus [1] = test: Antimitotic activity against Lytechinus variegatus at primary cleavage stage of egg development; format: functional, tissue-based
Method in brief: (§1)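 Eggs were fertilized with diluted sperm in filtered seawater, and fertilization was confirmed by elevation of the vitellin membrane. Compounds were added 5 min after fertilization over a 0.1–100 range. Incubation was at room temperature. Aliquots were fixed in equal-volume 10% formaldehyde at first cleavage, third cleavage and blastula. 100 eggs were scored per concentration for % normal development. IC50 and 95% CI came from nonlinear regression of 3 independent experiments.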

HCT-8 (human) = test: Cytotoxicity against human HCT-8 cells by MTT assay
Lytechinus variegatus [2] = test: Antimitotic activity against Lytechinus variegatus at blastulae stage of egg development; format: functional, tissue-based; details: Blastula stage; method in brief: as §1
HL-60 = test: Cytotoxicity against human HL60 cells by MTT assay; format: functional, cell-based
Method in brief: (§2)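 Cell lines were from NCI. Viability was read by MTT reduction to formazan. IC50 and 95% confidence interval came from nonlinear regression of three independent experiments.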

Lytechinus variegatus [3] = test: Antimitotic activity against Lytechinus variegatus at tertiary cleavage stage of egg development; format: functional, tissue-based; method in brief: as §1
MDA-MB-435 = test: Cytotoxicity against human MDA-MB-435 cells by MTT assay; format: functional, cell-based; method in brief: as §2

Row | Structure (SMILES) | IC50 (Lytechinus variegatus [1]) [µg/mL] | IC50 (HCT-8 (human)) [µg/mL] | IC50 (Lytechinus variegatus [2]) [µg/mL] | IC50 (HL-60) [µg/mL] | IC50 (Lytechinus variegatus [3]) [µg/mL] | IC50 (MDA-MB-435) [µg/mL]
1 | C/C(=C\Cc1c(O)ccc2c1OCC1c3cc4c(cc3OC21)OCO4)CO (stereo unspecified) | 1.5 (≈ 4.07 µM) | 8.8 (≈ 23.9 µM) | 0.43 (≈ 1.17 µM) | 16.2 (≈ 44 µM) | 0.52 (≈ 1.41 µM) | > 25
2 | CC1(C)C=Cc2c(ccc3c2OCC2c4cc5c(cc4OC32)OCO5)O1 (stereo unspecified) [LEIOCARPIN] | 1.1 (≈ 3.14 µM) | 6.9 (≈ 19.7 µM) | 0.2 (≈ 0.571 µM) | 5.5 (≈ 15.7 µM) | 0.4 (≈ 1.14 µM) | 13.7 (≈ 39.1 µM)
3 | COc1cccc2c1C(=O)c1c(O)c3c(c(O)c1C2=O)C[C@@](O)(C(=O)CO)C[C@@H]3O[C@H]1C[C@H](N)[C@H](O)[C@H](C)O1 [DOXORUBICIN] | 6.28 (≈ 11.6 µM) | 0.01 (≈ 0.0184 µM) | 0.54 (≈ 0.994 µM) | 0.02 (≈ 0.0368 µM) | 0.34 (≈ 0.626 µM) | […]
4 | Oc1ccc2c(c1)OC[C@H]1c3cc4c(cc3O[C@@H]21)OCO4 [MAACKIAIN] | 6.5 (≈ 22.9 µM) | > 25 | 4.6 (≈ 16.2 µM) | 17.9 (≈ 63 µM) | 4.3 (≈ 15.1 µM) | 11.5 (≈ 40.5 µM)
5 | CC(C)=CCc1c(O)ccc2c1OCC1c3cc4c(cc3OC21)OCO4 (stereo unspecified) | 15.2 (≈ 43.1 µM) | 8.5 (≈ 24.1 µM) | 3.3 (≈ 9.36 µM) | 3.1 (≈ 8.8 µM) | 4.8 (≈ 13.6 µM) | 4.9 (≈ 13.9 µM)
6 | CC(CO)CCc1cc2c(cc1O)OCC1c3cc4c(cc3OC21)OCO4 (stereo unspecified) | 5.18 (≈ 14 µM) | 10.8 (≈ 29.2 µM) | 1.7 (≈ 4.59 µM) | > 25 | 2.1 (≈ 5.67 µM) | 16.9 (≈ 45.6 µM)
